The values below come from ChEMBL document CHEMBL3600321, “Synthesis and antifungal evaluation of head-to-head and head-to-tail bisamidine compounds” (Bioorg Med Chem, 2015).

Values after ≈ are worked out from the molar mass of the structure shown. Active and inactive are the calls of the source. The rule behind the calls is not given here.

One series has as its system Pichia kudriavzevii. As to the kind of experiment: Antifungal activity against Candida krusei WTBF-51 by microbroth dilution method. The series is classed as functional.
The next series deals with Candida parapsilosis. Briefly: Antifungal activity against Candida parapsilosis ATCC 90018 WTBF-88 by microbroth dilution method. Particulars: Lodderomyces parapsilosis. In kind it is functional. An outline of the steps: (§1)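 CLSI microbroth dilution in RPMI 1640 with L-glutamine. MIC values are geometric means of three independent assays.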
For orientation: Broth dilution looks for growth in wells or tubes with falling amounts of substance.

Series [1] concerns Candida albicans. Briefly: Antifungal activity against Candida albicans WTBF-50 by microbroth dilution method. The series is classed as functional. In outline: as §1
For series [2], the system named is Candida albicans. As to the kind of experiment: Fungicidal activity against Candida albicans WTBF-50 assessed as inhibition of cell wall biosynthesis after 90 mins by [3H]-glucosamine incorporation assay. The series is classed as functional, organism-based. In outline:
(§2)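 C. albicans was grown in RPMI at 37 °C to OD600 of about 1, then mixed with 2-fold serial dilutions of compound and one 3H precursor at 10 μCi/ml final. Incubation ran 90 min at 37 °C, about one doubling. TCA precipitate was filter-collected and scintillation-counted. Each concentration was tested in triplicate. Incorporation relative to untreated control was fitted with a four-parameter curve to give the IC50.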

Series [3] relates to Candida albicans. As to the kind of experiment: Fungicidal activity against Candida albicans WTBF-50 assessed as inhibition of lipid biosynthesis after 90 mins by [3H]-acetate incorporation assay. The series is classed as functional, organism-based. An outline of the steps:
as §2

For a further series, the system named is Cryptococcus neoformans. Briefly: Antifungal activity against Cryptococcus neoformans Cn18 (Serotype C) WTBF-106 by microbroth dilution method. The series is classed as functional. An outline of the steps: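 Microbroth dilution per the CLSI protocol, run in Sabouraud Dextrose Broth in place of RPMI. MIC values are geometric means of three independent assays.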

For series [4], the system named is Candida albicans. As to the kind of experiment: Fungicidal activity against Candida albicans WTBF-50 assessed as inhibition of protein biosynthesis after 90 mins by [3H]-leucine incorporation assay. In kind it is functional, organism-based. An outline of the steps:
as §2

In series [5] the test system is Candida albicans. As to the kind of experiment: Fungicidal activity against Candida albicans WTBF-50 assessed as inhibition of DNA and RNA biosynthesis after 90 mins by [3H]-adenine incorporation assay. In kind it is functional, organism-based. In outline: as §2
A further series concerns Nakaseomyces glabratus. Briefly: Antifungal activity against Candida glabrata ATCC 90030 WTBF-86 by microbroth dilution method. The series is classed as functional. An outline of the steps:
as §1

The test system of series [6] is Candida albicans. As to the kind of experiment: Fungicidal activity against Candida albicans WTBF-50 assessed as inhibition of RNA biosynthesis after 90 mins by [3H]-uridine incorporation assay. In kind it is functional, organism-based. In outline: as §2
Series [7] relates to Candida albicans. As to the kind of experiment: Fungicidal activity against Candida albicans WTBF-50 assessed as log10 reduction in CFU/ml at 4 x MIC measured within 4 hrs. In kind it is functional. An outline of the steps:
(§3)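 C. albicans was grown in RPMI at 37 °C to OD600 of about 1. […] Samples taken at intervals were serially diluted and plated on Sabouraud agar, and cfu/ml was counted.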

The subject of the next series is HeLa. Briefly: Cytotoxicity against human HeLa cells assessed as cell viability after 72 hrs by MTS assay. The series is classed as cell-based. A general note: Formazan colour is commonly taken as a measure of viable cells.
Series [8] relates to Candida albicans. As to the kind of experiment: Fungicidal activity against Candida albicans WTBF-50 assessed as decrease in number of viable cells measured within 4 to 24 hrs. The series is classed as functional, organism-based. In outline: as §3
Series [9] can be described thus: Metabolic stability in liver microsomes (unknown origin). In kind it is ADME. On the technique in general: Liver microsomes are a subcellular fraction often used to study metabolism.
The subject of series [10] is Candida albicans. As to the kind of experiment: Ratio of IC50 for inhibition of cell wall biosynthesis in Candida albicans WTBF-50 by [3H]-glucosamine incorporation assay to IC50 for inhibition of DNA and RNA biosynthesis in Candida albicans WTBF-50 by [3H]-adenine incorporation assay. In kind it is functional. In outline:
(§4)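 The ratio was formed from IC50 values of the 3H-precursor incorporation assay: C. albicans at OD600 of about 1 in RPMI, serial compound dilutions, 10 μCi/ml final label, 90 min at 37 °C. TCA precipitate was scintillation-counted, triplicates were run, and IC50 came from a four-parameter fit.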

Series [11] relates to Candida albicans. Briefly: Ratio of IC50 for inhibition of RNA biosynthesis in Candida albicans WTBF-50 by [3H]-uridine incorporation assay to IC50 for inhibition of DNA and RNA biosynthesis in Candida albicans WTBF-50 by [3H]-adenine incorporation assay. The series is classed as functional. In outline: as §4
Series [12] deals with Candida albicans. Briefly: Fungicidal activity against Candida albicans WTBF-50 assessed as log10 reduction in CFU/ml at 1 x MIC measured within 4 hrs. In kind it is functional. An outline of the steps:
as §3

Series [13] relates to Candida albicans. Briefly: Fungicidal activity against Candida albicans WTBF-50 assessed as decrease in number of viable cells at 4 x MIC measured within 4 to 24 hrs. The series is classed as functional, organism-based. In outline:
as §3

Series [14] relates to Candida albicans. Briefly: Fungicidal activity against Candida albicans WTBF-50 assessed as log10 reduction in CFU/ml at 1 x MIC measured within 24 hrs. In kind it is functional. In outline:
as §3

Series [15] relates to Candida albicans. Briefly: Fungicidal activity against Candida albicans WTBF-50 assessed as log10 reduction in CFU/ml at 2 x MIC measured within 24 hrs. In kind it is functional. In outline:
as §3

Series [16] has as its system Candida albicans. As to the kind of experiment: Binding affinity to DNA in Candida albicans WTBF-50 at 4 x MIC after 30 mins by Syto9 dye-based fluorescence microscope with GFP filter analysis. An outline of the steps: (§5)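 An exponential C. albicans culture was treated for 30 min with bisamidine at 4× MIC or with 33 μM Syto9. Fluorescence microscopy used the DAPI channel for the bisamidine and the GFP channel for Syto9, at 400× magnification.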

Series [17] concerns Candida albicans. As to the kind of experiment: Binding affinity to DNA in Candida albicans WTBF-50 at 4 x MIC after 30 mins by Syto9 dye-based fluorescence microscope with DAPI filter analysis. In outline: as §5

With `N=C(N)c1ccc(OCCCCCOc2ccc(C(=N)N)cc2)cc1` [PENTAMIDINE], the minimum inhibitory concentration (MIC) (as a rule, the lowest concentration found to suppress growth) in the series on Pichia kudriavzevii is 19.8 µg/mL (≈ 58.2 µM); in the series on Candida parapsilosis it was 12.5 µg/mL (≈ 36.7 µM); against Candida albicans [1] it was 25 µg/mL (≈ 73.4 µM); against Cryptococcus neoformans it was at least 100 µg/mL; in the series with Nakaseomyces glabratus it was 3.13 µg/mL (≈ 9.19 µM). Further, the concentration for half-maximal inhibition (IC50) (as a rule, the concentration at which inhibition is half-maximal) is over 25 µg/mL in the series on Candida albicans [2]; over 25 µg/mL with Candida albicans [3]; over 25 µg/mL in the series with Candida albicans [4]; 0.19 µg/mL (≈ 0.558 µM) in the series with Candida albicans [5]; 12.2 µg/mL (≈ 35.8 µM) with Candida albicans [6].
Take `CC(=O)O.c1cc2cc(-c3ccc(-c4ccc5cc(C6=NCCCN6)oc5c4)cc3)[nH]c2cc1C1=NCCCN1`: the results for the Activity in the series with Candida albicans [7] and in the series with Candida albicans [8] were over 3 log10CFU/ml and “Dose-dependent effect”, respectively. In the series with HeLa, the CC50 (in general, the concentration that lowers cell viability or growth by half) amounted to 1.5 µg/mL. Further, the MIC against Pichia kudriavzevii turned out to be 0.5 µg/mL; against Candida parapsilosis it was 0.13 µg/mL; with Candida albicans [1], 0.25 µg/mL; with Cryptococcus neoformans it was 0.13 µg/mL; in the series on Nakaseomyces glabratus, 0.06 µg/mL. For the same compound, in series [9], the Stability entry is recorded as “Stable”.
For the compound `O=C(O)C(F)(F)F.c1cc2cc(-c3ccc(-c4cc5ccc(C6=NCCCN6)cc5[nH]4)cc3)[nH]c2cc1C1=NCCCN1`, the Activity with Candida albicans [7] was over 3 log10CFU/ml; in the series on Candida albicans [8], “Dose-dependent effect”; in the series on Candida albicans [12], 3 log10CFU/ml. Besides, in the series with HeLa, the cytotoxic concentration (CC50) came out at 4 µg/mL. In addition, the MIC against Pichia kudriavzevii was determined as 0.13 µg/mL; against Candida parapsilosis, 0.1 µg/mL; against Candida albicans [1], 0.25 µg/mL; against Cryptococcus neoformans, 0.08 µg/mL; in the series on Nakaseomyces glabratus, 0.06 µg/mL. For the same compound, the IC50 in the series with Candida albicans [2] was 0.59 µg/mL; with Candida albicans [3], at least 2 µg/mL; with Candida albicans [4], 0.59 µg/mL; in the series on Candida albicans [5] it was 0.01 µg/mL; with Candida albicans [6], 0.32 µg/mL. The Ratio IC50 in the series on Candida albicans [10] is 59; in the series on Candida albicans [11], 30. In addition, the Stability result in series [9] is reported as “Stable”.
As for `C[C@@H]1[C@H](O)[C@@H](C)/C=C/C=C/C=C/C=C/C=C/C=C/C=C/[C@H](O[C@@H]2O[C@H](C)[C@@H](O)[C@H](N)[C@@H]2O)C[C@@H]2O[C@](O)(C[C@@H](O)C[C@@H](O)[C@H](O)CC[C@@H](O)C[C@@H](O)CC(=O)O[C@H]1C)C[C@H](O)[C@H]2C(=O)O` [AMPHOTERICIN B], the minimum inhibitory concentration (MIC) in the series with Candida parapsilosis came out at 0.31 µg/mL (≈ 0.335 µM); against Cryptococcus neoformans it was 32 µg/mL (≈ 34.6 µM); in the series with Nakaseomyces glabratus, 0.25 µg/mL (≈ 0.271 µM). Also, the concentration for half-maximal inhibition (IC50) with Candida albicans [2] came out at 0.043 µg/mL (≈ 0.0465 µM); in the series with Candida albicans [3] it was 0.036 µg/mL (≈ 0.039 µM); with Candida albicans [4], 0.052 µg/mL (≈ 0.0563 µM); with Candida albicans [5], 0.038 µg/mL (≈ 0.0411 µM); in the series with Candida albicans [6], 0.014 µg/mL (≈ 0.0152 µM). In addition, in the series with Candida albicans [13], the outcome was Active.
As for `CC(=O)O.c1cc2cc(-c3ccc(-c4c[nH]c5cc(C6=NCCCN6)ccc45)cc3)[nH]c2cc1C1=NCCCN1`, the Activity is over 3 log10CFU/ml in the series on Candida albicans [7], 1 log10CFU/ml in the series on Candida albicans [14], 4 log10CFU/ml in the series on Candida albicans [15] and “Dose-dependent effect” in the series with Candida albicans [8]. Besides, in the series on HeLa, the CC50 was found to be 2.4 µg/mL. Besides, the MIC turned out to be 0.25 µg/mL in the series on Pichia kudriavzevii; 0.16 µg/mL in the series with Candida parapsilosis; 0.25 µg/mL against Candida albicans [1]; 0.98 µg/mL against Cryptococcus neoformans; 0.06 µg/mL in the series with Nakaseomyces glabratus. The IC50 was 0.87 µg/mL with Candida albicans [2]; at least 2 µg/mL in the series on Candida albicans [3]; 0.86 µg/mL in the series with Candida albicans [4]; 0.02 µg/mL with Candida albicans [5]; 0.56 µg/mL in the series with Candida albicans [6]. Moreover, the Ratio IC50 was 43.5 with Candida albicans [10] and 30 in the series on Candida albicans [11]. The Stability entry in [9] is on record as “Stable”.
As for `O=C(O)C(F)(F)F.c1cc2cc(-c3ccc(-c4cc5ccc(C6=NCCN6)cc5[nH]4)cc3)[nH]c2cc1C1=NCCN1`, the CC50 with HeLa is 32.5 µg/mL. For the same compound, the result with Candida albicans [16] and in the series on Candida albicans [17] was Active. For the same compound, the MIC amounted to 4 µg/mL with Pichia kudriavzevii; 0.63 µg/mL against Candida parapsilosis; 10.1 µg/mL with Candida albicans [1]; 2 µg/mL against Cryptococcus neoformans; 0.25 µg/mL with Nakaseomyces glabratus. The Stability entry in series [9] is listed as “Stable”.
